The subject of assay [1] is GES1. Nature of the assay: Cytotoxicity against human GES1 cells assessed as reduction in cell viability measured after 48 hrs by MTT assay. Format: cell-based. The note with it: GES1, 48 h. The procedure, abridged: (§1)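 Cells in DMEM with 10% FBS, penicillin/streptomycin, 37 °C, 5% CO2. Seeded at 5×10^3 per well directly into medium holding graded concentrations of sample and incubated 48 h. MTT (5 mg/mL in PBS) added for 4 h, medium replaced with DMSO, absorbance read at 492 nm. IC50 taken as the concentration giving 50% inhibition of proliferation; three replicates, means ± SD.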

Assay [2] has as its system HCT-116. Nature of the assay: Cytotoxicity against human HCT-116 cells assessed as reduction in cell viability measured after 48 hrs by MTT assay. Format: functional, cell-based. The settings on record: HCT-116, 48 h. The gist of the method:
as §1

Assay [3] relates to HepG2. Nature of the assay: Cytotoxicity against human HepG2 cells assessed as reduction in cell viability measured after 48 hrs by MTT assay. The class given is functional, cell-based. The note with it: HepG2, 48 h. The gist of the method: as §1
On the technique in general: Tetrazolium assays rely on reduction of a dye to a coloured formazan, in cell work by metabolically active cells.

The subject of assay [4] is MCF7. Nature of the assay: Cytotoxicity against human MCF7 cells assessed as reduction in cell viability measured after 48 hrs by MTT assay. The class given is functional, cell-based. The settings on record: MCF7, 48 h. The procedure, abridged: as §1
Assay [5] concerns A549. Nature of the assay: Cytotoxicity against human A549 cells assessed as reduction in cell viability measured after 48 hrs by MTT assay. The note with it: A549, 48 h. The class given is functional, cell-based. The procedure, abridged: as §1
Assay [6] relates to HepG2. Nature of the assay: Potency index, ratio of diosgenin IC50 to test compound IC50 for cytotoxicity against human HepG2 cells assessed as reduction in cell viability. The class given is functional.
The subject of assay [7] is A549. Nature of the assay: Induction of apoptosis in human A549 cells assessed as late apoptotic cells at 30 uM after 48 hrs by AnnexinV-FITC/propidium iodide staining based flow cytometry analysis (reference value: 1 to 3.1 %). Format: functional.
Assay [8] concerns A549. Nature of the assay: Induction of apoptosis in human A549 cells assessed as membrane blebbing at 30 uM measured after 48 hrs by phase contrast microscopic analysis. Format: functional, cell-based. The gist of the method:
(§2)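 A549 seeded at 2×10^5 cells/well and allowed to settle 24 h. Then exposed 48 h to test compound (15 or 30 μM) or diosgenin (30 μM); controls received 0.1% DMSO. Cell shape examined by phase contrast microscopy.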

The subject of assay [9] is A549. Nature of the assay: Induction of apoptosis in human A549 cells assessed as cell rounding at 30 uM measured after 48 hrs by phase contrast microscopic analysis. The class given is functional, cell-based. The procedure, abridged:
as §2

For assay [10], the system named is A549. Nature of the assay: Induction of apoptosis in human A549 cells assessed as early apoptotic cells at 15 uM after 48 hrs by AnnexinV-FITC/propidium iodide staining based flow cytometry analysis (reference value: 0.5 to 2.3 %). The class given is functional.
Assay [11] deals with A549. Nature of the assay: Induction of apoptosis in human A549 cells assessed as increase in cleaved PARP expression at 15 to 30 uM by Western blot analysis. Format: functional, cell-based. The settings on record: dose 15-30 µM. The gist of the method: (§3)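 A549 treated with compound (0, 7.5, 15, 30 μM) or diosgenin (0, 15, 30 μM), lysed in RIPA and boiled 10 min. 30 μg protein run on 10% SDS-PAGE, blotted to nitrocellulose, blocked in 5% BSA. Primary antibodies used at 1:1000, HRP secondary at 1:5000 for 2 h, ECL detection. β-actin served as loading control.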
A general note: Immunoblotting shows a protein as a band on a membrane.

In assay [12] the test system is A549. Nature of the assay: Induction of apoptosis in human A549 cells assessed as increase in cleaved caspase 3 expression at 15 to 30 uM by Western blot analysis. Format: functional, cell-based. The note with it: dose 15-30 µM. The gist of the method: as §3
Assay [13] deals with A549. Nature of the assay: Induction of apoptosis in human A549 cells assessed as formation of apoptotic bodies at 30 uM measured after 48 hrs by phase contrast microscopic analysis. Format: functional, cell-based. The gist of the method: as §2
Assay [14] concerns A549. Nature of the assay: Induction of apoptosis in human A549 cells assessed as early apoptotic cells at 30 uM after 48 hrs by AnnexinV-FITC/propidium iodide staining based flow cytometry analysis (reference value: 0.5 to 2.3 %). The class given is functional.
Assay [15] deals with A549. Nature of the assay: Induction of apoptosis in human A549 cells assessed as late apoptotic cells at 15 uM after 48 hrs by AnnexinV-FITC/propidium iodide staining based flow cytometry analysis (reference value: 1 to 3.1 %). Format: functional. (A flow cytometer gives signals particle by particle.)
Assay [16] concerns A549. Nature of the assay: Induction of apoptosis in human A549 cells assessed as increase in cleaved caspase 9 expression at 15 to 30 uM by Western blot analysis. Format: functional, cell-based. The settings on record: dose 15-30 µM. The procedure, abridged: as §3
The test system of assay [17] is A549. Nature of the assay: Induction of apoptosis in human A549 cells assessed as cell shrinkage at 30 uM measured after 48 hrs by phase contrast microscopic analysis. Format: functional, cell-based. The procedure, abridged: as §2

This note sets out measurements from ChEMBL document CHEMBL4715838, “Novel diosgenin derivatives containing 1,3,4-oxadiazole/thiadiazole moieties as potential antitumor agents: Design, synthesis and cytotoxic evaluation” (Eur J Med Chem, 2020).

Calls of active or inactive are those of the source. The rule behind the calls is not given here.

For the molecule `COc1ccc(-c2nnc([C@H](C)CC[C@H]3O[C@H]4C[C@H]5[C@@H]6CC=C7C[C@@H](OC(C)=O)CC[C@]7(C)[C@H]6CC[C@]5(C)[C@H]4[C@@H]3C)o2)cc1`, the IC50 (as a rule, the concentration needed to halve the response being measured) in [1] was 151 µM.

For `COc1ccc(-c2nnc([C@H](C)CC[C@H]3O[C@H]4C[C@H]5[C@@H]6CC=C7C[C@@H](O)CC[C@]7(C)[C@H]6CC[C@]5(C)[C@H]4[C@@H]3C)s2)cc1`, the IC50 is above 100 µM in assay [2]; 209 µM in assay [1]; 23.1 µM in assay [3]; above 100 µM in assay [4]; 16.4 µM in assay [5].

For `Cc1nnc([C@H](C)CC[C@H]2O[C@H]3C[C@H]4[C@@H]5CC=C6C[C@@H](O)CC[C@]6(C)[C@H]5CC[C@]4(C)[C@H]3[C@@H]2C)s1`, the IC50 in [2] worked out at 48.9 µM; in [1] it was 107 µM; in assay [3], 33.2 µM; in assay [4], 33.8 µM; in assay [5], 36.7 µM.

In the case of `CC(=O)O[C@H]1CC[C@@]2(C)C(=CC[C@H]3[C@@H]4C[C@@H]5O[C@H](CC[C@@H](C)c6nnc(C)o6)[C@@H](C)[C@@H]5[C@@]4(C)CC[C@@H]32)C1`, the half-inhibitory concentration (IC50) in [2] stood at 78.8 µM; in [1], 98.2 µM; in assay [3], 57.6 µM; in assay [4] it was 44.8 µM; in assay [5], 34.4 µM.

For `C[C@H]1[C@H]2[C@H](C[C@H]3[C@@H]4CC=C5C[C@@H](O)CC[C@]5(C)[C@H]4CC[C@]23C)O[C@@H]1CC[C@H](C)c1nnc(-c2cccc3ccccc23)s1`, the IC50 in assay [2] was 46.6 µM; in assay [1] it was 201 µM; in [3] it was 32.9 µM; in assay [4] it was 63.8 µM; in assay [5], 18.3 µM. Further, the Ratio IC50 in assay [6] came out at 1.02.

As to `C[C@H]1[C@H]2[C@H](C[C@H]3[C@@H]4CC=C5C[C@@H](O)CC[C@]5(C)[C@H]4CC[C@]23C)O[C@@H]1CC[C@@H](C)c1nnc(-c2cccnc2)o1`, the IC50 in assay [2] was above 100 µM; in [1] it was 199 µM; in assay [3], above 100 µM; in assay [4] it was above 100 µM; in assay [5], 98.1 µM.

With `C[C@@H]1CC[C@@]2(OC1)O[C@H]1C[C@H]3[C@@H]4CC=C5C[C@@H](O)CC[C@]5(C)[C@H]4CC[C@]3(C)[C@H]1[C@@H]2C` [DISOGENIN], the Activity in assay [7] is reported as 2%; in assay [10] it was 2.3%; in assay [14] it was 2.5%; in assay [15], 3.1%. The IC50 in assay [2] came to 49.1 µM; in assay [1], 101 µM; in assay [3], 33.9 µM; in [4], 23.9 µM; in [5] it was 26.4 µM. Further, the outcome in assay [8], in [9], in assay [11], in [12], in [13] and in [16] was inactive. Further, the outcome in [17] was inactive.

For the molecule `CC(=O)O[C@H]1CC[C@@]2(C)C(=CC[C@H]3[C@@H]4C[C@@H]5O[C@H](CC[C@@H](C)c6nnc(-c7ccccc7)o6)[C@@H](C)[C@@H]5[C@@]4(C)CC[C@@H]32)C1`, the IC50 in assay [2] was above 100 µM; in assay [1], 82.3 µM; in assay [3] it was 63.2 µM; in assay [4], above 100 µM; in assay [5] it was 84.5 µM.

Take `CC(=O)O[C@H]1CC[C@@]2(C)C(=CC[C@H]3[C@@H]4C[C@@H]5O[C@H](CC[C@@H](C)c6nnc(C)s6)[C@@H](C)[C@@H]5[C@@]4(C)CC[C@@H]32)C1`: the IC50 in assay [2] is above 100 µM; in assay [1], 75.8 µM; in assay [3] it was 34.2 µM; in assay [4], 47.7 µM; in [5], 40.3 µM.

For the molecule `C[C@H]1[C@H]2[C@H](C[C@H]3[C@@H]4CC=C5C[C@@H](O)CC[C@]5(C)[C@H]4CC[C@]23C)O[C@@H]1CC[C@@H](C)c1nnc(-c2cccnc2)s1`, the IC50 in assay [2] was 51.6 µM; in assay [1], 354 µM; in assay [3] it was 8.83 µM; in [4], above 100 µM; in assay [5] it was 7.68 µM.

As for `CC(=O)O[C@H]1CC[C@@]2(C)C(=CC[C@H]3[C@@H]4C[C@@H]5O[C@H](CC[C@H](C)c6nnc(-c7cccc8ccccc78)s6)[C@@H](C)[C@@H]5[C@@]4(C)CC[C@@H]32)C1`, the IC50 in assay [2] and in assay [5] was above 100 µM throughout.

Take `COc1ccc(-c2nnc([C@H](C)CC[C@H]3O[C@H]4C[C@H]5[C@@H]6CC=C7C[C@@H](O)CC[C@]7(C)[C@H]6CC[C@]5(C)[C@H]4[C@@H]3C)o2)cc1`: the IC50 in [2] was above 100 µM.

For the molecule `CC(=O)O[C@H]1CC[C@@]2(C)C(=CC[C@H]3[C@@H]4C[C@@H]5O[C@H](CC[C@@H](C)c6nnc(-c7cccnc7)o6)[C@@H](C)[C@@H]5[C@@]4(C)CC[C@@H]32)C1`, the IC50 was 72.5 µM in assay [2]; 62.4 µM in assay [1]; 82.6 µM in [3]; above 100 µM in assay [4]; 33.5 µM in assay [5].

As to `CC(=O)O[C@H]1CC[C@@]2(C)C(=CC[C@H]3[C@@H]4C[C@@H]5O[C@H](CC[C@H](C)c6nnc(-c7cccc8ccccc78)o6)[C@@H](C)[C@@H]5[C@@]4(C)CC[C@@H]32)C1`, the IC50 in assay [1] amounted to 70.1 µM.

With `C[C@H]1[C@H]2[C@H](C[C@H]3[C@@H]4CC=C5C[C@@H](O)CC[C@]5(C)[C@H]4CC[C@]23C)O[C@@H]1CC[C@@H](C)c1nnc(-c2ccccc2)s1`, the IC50 in [2] came to 48.9 µM; in assay [1], 527 µM; in assay [3], 32.1 µM; in assay [4], 27.4 µM; in [5], 15 µM. The Ratio IC50 in assay [6] came to 1.05.

Regarding `Cc1nnc([C@H](C)CC[C@H]2O[C@H]3C[C@H]4[C@@H]5CC=C6C[C@@H](O)CC[C@]6(C)[C@H]5CC[C@]4(C)[C@H]3[C@@H]2C)o1`, the IC50 in assay [2] came out at 51.6 µM; in assay [1] it was 72.8 µM; in [3], 34.2 µM; in assay [4] it was 20.4 µM; in [5], 30.4 µM.

Regarding `C[C@H]1[C@H]2[C@H](C[C@H]3[C@@H]4CC=C5C[C@@H](O)CC[C@]5(C)[C@H]4CC[C@]23C)O[C@@H]1CC[C@@H](C)c1nnc(-c2ccccc2)o1`, the IC50 in [2] is above 100 µM; in [1], 120 µM; in assay [3], 39.5 µM; in assay [4], 53 µM; in assay [5] it was 64.2 µM.

In the case of `C[C@H]1[C@H]2[C@H](C[C@H]3[C@@H]4CC=C5C[C@@H](O)CC[C@]5(C)[C@H]4CC[C@]23C)O[C@@H]1CC[C@H](C)c1nnc(-c2cccc3ccccc23)o1`, the IC50 is above 100 µM in [2]; 298 µM in [1]; 29.2 µM in [3]; 69.7 µM in [4]; 31.3 µM in [5].

Regarding `CO[C@@]12[C@H](COC(N)=O)C3=C(C(=O)C(C)=C(N)C3=O)N1C[C@@H]1N[C@@H]12` [MITOMYCIN], the IC50 in assay [2] was 11 µM; in assay [1], 21.1 µM; in [3] it was 32.6 µM; in [4], 16.7 µM; in assay [5], 11 µM.
